In ChEMBL document CHEMBL4371006, “Discovery of N-[4-(Quinolin-4-yloxy)phenyl]benzenesulfonamides as Novel AXL Kinase Inhibitors” (J Med Chem, 2018):

Experiments:
[1] = molecular target: TANK-binding kinase 1-binding protein 1 (Homo sapiens, UniProt A7MCY6); assay: Binding affinity to TBKBP1 in SILAC-labeled human MDA-MB-231 cells lysate by mass spectrometry based kinAffinity assay; type: subcellular
In short: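 MDA-MB-231 lysate applied to KinAffinity matrix of immobilized broadband kinase inhibitors at graded densities to obtain BC50 per target. Competition then run with increasing free compound to give CC50; Kd derived by Cheng-Prusoff. Two competition experiments in parallel to check equilibrium, one with lysate pre-incubated with compound before adding matrix. Quantitation by mass spectrometry.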

[2] = molecular target: 5-azacytidine-induced protein 2 (Homo sapiens, UniProt Q9H6S1); assay: Binding affinity to AZI2 in SILAC-labeled human MDA-MB-231 cells lysate by mass spectrometry based kinAffinity assay; type: subcellular
5-azacytidine-induced protein 2, sequence (Q9H6S1 whole entry): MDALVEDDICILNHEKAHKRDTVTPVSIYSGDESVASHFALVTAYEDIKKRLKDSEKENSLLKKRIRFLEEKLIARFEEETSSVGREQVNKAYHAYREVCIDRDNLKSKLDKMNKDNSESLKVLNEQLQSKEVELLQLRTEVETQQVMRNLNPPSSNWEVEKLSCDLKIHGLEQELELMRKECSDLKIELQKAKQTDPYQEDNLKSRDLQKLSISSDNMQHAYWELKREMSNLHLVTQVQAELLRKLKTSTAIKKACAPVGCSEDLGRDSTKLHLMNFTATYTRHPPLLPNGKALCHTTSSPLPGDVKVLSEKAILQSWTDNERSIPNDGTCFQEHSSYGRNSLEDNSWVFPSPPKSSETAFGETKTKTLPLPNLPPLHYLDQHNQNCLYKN
In short: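 Chemical proteomics: MDA-MB-231 lysate bound to matrix of immobilized broad kinase inhibitors at several densities (BC50), then competed with increasing free compound (CC50); proteins quantified by mass spectrometry, Kd via Cheng-Prusoff. Two competition formats run in parallel to check equilibrium.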

MDA-MB-231 = assay: Antimetastatic activity against human MDA-MB-231 cells xenografted in mouse assessed as reduction in lung metastasis at 30 mg/kg, ip bid measured 3 times per week starting at day 12 by hematoxylin and eosin staining based assay relative to control; type: functional; design: scale not given: the % may be the effect or the level left
In short: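 Female SCID/Beige mice inoculated with 2 x 10^6 MDA-MB-231 cells in HBSS:Matrigel (1:1) into third mammary fat pad under ketamine/xylazine. Test agent 30 mg/kg ip twice daily (12 h apart) in PEG400/H2O 70:30, or paclitaxel 10 mg/kg iv three times weekly; 10 mice/group. Tumors measured three times weekly from day 12; lungs and lymph nodes excised, formalin-fixed, nodes H&E-scored (mean ± SEM).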

TANK-binding kinase 1-binding protein 1, sequence (A7MCY6 whole entry): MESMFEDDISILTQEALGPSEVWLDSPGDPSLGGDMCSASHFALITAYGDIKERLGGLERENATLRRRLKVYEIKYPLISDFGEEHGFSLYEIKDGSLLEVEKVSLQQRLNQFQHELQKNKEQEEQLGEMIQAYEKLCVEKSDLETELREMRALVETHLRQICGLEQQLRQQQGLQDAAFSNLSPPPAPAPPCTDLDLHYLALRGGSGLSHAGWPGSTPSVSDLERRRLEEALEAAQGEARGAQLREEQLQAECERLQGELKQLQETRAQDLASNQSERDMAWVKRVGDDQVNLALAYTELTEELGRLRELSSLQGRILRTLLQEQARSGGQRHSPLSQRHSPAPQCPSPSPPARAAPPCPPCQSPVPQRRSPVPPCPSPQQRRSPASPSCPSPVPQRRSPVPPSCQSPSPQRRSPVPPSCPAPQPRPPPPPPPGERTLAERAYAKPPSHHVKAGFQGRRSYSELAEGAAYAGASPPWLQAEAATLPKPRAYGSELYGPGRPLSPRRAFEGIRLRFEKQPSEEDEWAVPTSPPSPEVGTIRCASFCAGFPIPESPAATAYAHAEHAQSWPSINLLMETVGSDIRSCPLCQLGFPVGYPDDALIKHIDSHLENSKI

| SMILES | Kd(free) [1] [µM] | Kd(free) [2] [µM] | Activity (MDA-MB-231) [%] |
| --- | --- | --- | --- |
| COc1cc2c(Oc3ccc(NS(=O)(=O)c4c(F)cccc4F)cc3F)ccnc2cc1OCCCN1CCN(C)CC1 | 2.09 | 2.982 | – |
| COc1cc2c(Oc3ccc(NS(=O)(=O)c4cc(F)ccc4F)cc3F)ccnc2cc1OCCCN1CCN(C)CC1 | – | – | 65.7 |
